Results taken from article PMC12091843 (Chemmedchem, 2025).
Converted amounts (≈) assume the structure as drawn. Where two headings read alike, the source gives them in different places.

Experiments:
AB ATP synthase = AB ATP synthase (UniProt A3M139+B2I0Z6); type: biochemical, Acinetobacter baumannii; conditions: for Inhibition of AB ATP synthase (in words): even at high / highest concentrations tested
PA ATP synthase = PA ATP synthase (Pseudomonas aeruginosa, UniProt Q9HT14+Q9HT15); assay: biochemical; conditions: for Inhibition of PA ATP synthase (in words): even at high / highest concentrations tested
MT ATP synthase = conditions: cited from earlier work
AB 17978 = assay: Broth microdilution antibacterial activity; type: cell-based; conditions: Acinetobacter baumannii, read-out: MIC AB 17978
PA 2108 (MDR) = assay: Broth microdilution antibacterial activity; type: cell-based, Pseudomonas aeruginosa; conditions: for MIC: Pseudomonas aeruginosa; for Antibacterial activity against PA (in words): highest concentration tested
AB 1605 (MDR) = assay: Broth microdilution antibacterial activity; type: cell-based; conditions: Acinetobacter baumannii, read-out: MIC AB 1605 (MDR)
AB (17978 and 1605) = assay: Broth microdilution antibacterial activity, AB strains summarised in the text; type: cell-based, Acinetobacter baumannii; conditions: for Antibacterial activity against AB strains (in words): highest concentration tested; for MIC: Acinetobacter baumannii, read-out: MICs against AB, one or both strains tested
PA ETC = assay: Inhibition of NADH-driven H+ pumping of the ETC in PA inverted vesicles; type: biochemical, Pseudomonas aeruginosa
Procedure, shortened: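 Inverted inner-membrane vesicles came from P. aeruginosa ATCC 9027 (LB, 37°C, 150 rpm, late exponential). Cells were homogenizer-lysed in Tris-HCl pH 7.5/MgCl2/glycerol buffer, cleared at 9,000 x g, and vesicles pelleted at 169,000 x g. Assay used vesicles at 0.5 mg/mL in HEPES/300 mM KCl pH 7.5 with ACMA and test compound in DMSO. NADH to 0.8 mM started pumping; nigericin stopped it. Fluorescence Ex 415/Em 485 nm; percent quenching normalized to no-inhibitor control.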

SMILES	MIC (AB 17978) [mg/L]	MIC (PA 2108 (MDR); read-out: MIC PA 2108 (MDR)) [mg/L]	MIC (AB 1605 (MDR)) [mg/L]	MIC (AB (17978 and 1605)) [mg/L]	other results
COc1nc2ccc(Br)cc2cc1[C@@H](c1ccccc1)[C@@](O)(CCN(C)C)c1cccc2ccccc12 [BDQ, bedaquiline, reference compound]					Inhibition of AB ATP synthase (in words) (AB ATP synthase): does not fully inhibit; Inhibition of PA ATP synthase (in words) (PA ATP synthase): does not fully inhibit; Potency against MT ATP synthase (in words) (MT ATP synthase): nanomolar potency
O=C(N[C@H](CO)[C@H](O)c1ccc([N+](=O)[O-])cc1)C(Cl)Cl [Chloramphenicol, reference compound]	64 (≈ 198 µM)	64 (≈ 198 µM)			
c1ccc(CSc2nc3ccccc3cc2CNCc2ccc(N3CCCCC3)cc2)cc1 [WSA248, 1‐(2‐(benzylthio)quinolin‐3‐yl)‐N‐(4‐(piperidin‐1‐yl)benzyl)methanamine]	> 128	> 128	> 128		Inhibition of AB ATP synthase (in words) (AB ATP synthase): no significant inhibition; Inhibition of PA ATP synthase (in words) (PA ATP synthase): no significant inhibition; Antibacterial activity against PA (in words) (PA 2108 (MDR)): inactive; Antibacterial activity against AB strains (in words) (AB (17978 and 1605)): inactive
c1ccc(CSc2nc3ccccc3cc2CNCc2ccc(CN3CCCC3)cc2)cc1 [WSA249, 1‐(2‐(benzylthio)quinolin‐3‐yl)‐N‐(4‐(pyrrolidin‐1‐ylmethyl)benzyl)methanamine]	32 (≈ 70.5 µM)	16 (≈ 35.3 µM)	64 (≈ 141 µM)		MIC (PA 2108 (MDR); read-out: MIC against MDR PA): 16 mg/L (≈ 35.3 µM)
CN1CCN(CCNCc2cc3ccccc3nc2SCc2ccccc2)CC1 [WSA250, N‐((2‐(benzylthio)quinolin‐3‐yl)methyl)‐2‐(4‐methylpiperazin‐1‐yl)ethan‐1‐amine]	64 (≈ 157 µM)	64 (≈ 157 µM)	128 (≈ 315 µM)		
CCN1CCC(CCNCc2cc3cc(OC)c(OC)c(OC)c3nc2SCc2ccccc2)CC1 [WSA251, N‐((2‐(benzylthio)‐6,7,8‐trimethoxyquinolin‐3‐yl)methyl)‐2‐(1‐ethylpiperidin‐4‐yl)ethan‐1‐amine]	128 (≈ 251 µM)	128 (≈ 251 µM)	> 128		Fold less potent than WSA236 against PA (antibacterial) (PA 2108 (MDR); MIC comparison): 4 fold; Fold less potent than WSA236 against AB (antibacterial) (AB (17978 and 1605); MIC comparison): 2 fold
COc1cc2cc(CNCCC3CCN(C4CCCC4)CC3)c(SCc3ccccc3)nc2c(OC)c1OC [WSA252, N‐((2‐(benzylthio)‐6,7,8‐trimethoxyquinolin‐3‐yl)methyl)‐2‐(1‐cyclopentylpiperidin‐4‐yl)ethan‐1‐amine]	64 (≈ 116 µM)	64 (≈ 116 µM)			
COc1cc2cc(CNCCN3CCN(C)CC3)c(SCc3ccccc3)nc2c(OC)c1OC [WSA253, N‐((2‐(benzylthio)‐6,7,8‐trimethoxyquinolin‐3‐yl)methyl)‐2‐(4‐methylpiperazin‐1‐yl)ethan‐1‐amine]	128 (≈ 258 µM)	128 (≈ 258 µM)	> 128		Fold improvement of IC50 for AB by trimethoxy modification (AB ATP synthase): 3 fold; Fold worsening of IC50 for PA by trimethoxy modification (PA ATP synthase): ~3 fold
CCN1CCC(CCNCc2cc3cc(Br)ccc3nc2SCc2ccccc2)CC1 [WSA254, N‐((2‐(benzylthio)‐6‐bromoquinolin‐3‐yl)methyl)‐2‐(1‐ethylpiperidin‐4‐yl)ethan‐1‐amine]	16 (≈ 32.1 µM)	32 (≈ 64.2 µM)		8 to 16 (≈ 16 to 32.1 µM)	
Brc1ccc2nc(SCc3ccccc3)c(CNCCC3CCN(C4CCCC4)CC3)cc2c1 [WSA255, N‐((2‐(benzylthio)‐6‐bromoquinolin‐3‐yl)methyl)‐2‐(1‐cyclopentylpiperidin‐4‐yl)ethan‐1‐amine]	16 (≈ 29.7 µM)	32 (≈ 59.4 µM)		8 to 16 (≈ 14.9 to 29.7 µM)	IC50 (PA ATP synthase): 0.427 µM; Fold less potent against the ETC compared to ATP synthase (PA ETC; PA ETC IC50 versus PA ATP synthase IC50): more than 7 fold; PA ETC IC50 (PA ETC; PA vesicles, dose response fit): 1.7 mg/L
Brc1ccc2nc(SCc3ccccc3)c(CNCc3ccc(CN4CCCC4)cc3)cc2c1 [WSA256, 1‐(2‐(benzylthio)‐6‐bromoquinolin‐3‐yl)‐N‐(4‐(pyrrolidin‐1‐ylmethyl)benzyl)methanamine]	> 128	> 128	> 128		Antibacterial activity against PA (in words) (PA 2108 (MDR)): inactive; Antibacterial activity against AB strains (in words) (AB (17978 and 1605)): inactive
CN1CCN(CCNCc2cc3cc(Br)ccc3nc2SCc2ccccc2)CC1 [WSA257, N‐((2‐(benzylthio)‐6‐bromoquinolin‐3‐yl)methyl)‐2‐(4‐methylpiperazin‐1‐yl)ethan‐1‐amine]	8 (≈ 16.5 µM)	16 (≈ 33 µM)	16 (≈ 33 µM)	8 to 16 (≈ 16.5 to 33 µM)	IC50 (PA ATP synthase): 0.268 µM; MIC (PA 2108 (MDR); read-out: MIC against MDR PA): 16 mg/L (≈ 33 µM)
CCN1CCC(CCNCc2cc3cc(-c4ccccc4)ccc3nc2SCc2ccccc2)CC1 [WSA261, N‐((2‐(benzylthio)‐6‐phenylquinolin‐3‐yl)methyl)‐2‐(1‐ethylpiperidin‐4‐yl)ethan‐1‐amine]	8 (≈ 16.1 µM)	64 (≈ 129 µM)	16 (≈ 32.3 µM)	8 to 16 (≈ 16.1 to 32.3 µM)	
c1ccc(CSc2nc3ccc(-c4ccccc4)cc3cc2CNCCC2CCN(C3CCCC3)CC2)cc1 [WSA262, N‐((2‐(benzylthio)‐6‐phenylquinolin‐3‐yl)methyl)‐2‐(1‐cyclopentylpiperidin‐4‐yl)ethan‐1‐amine]	32 (≈ 59.7 µM)	64 (≈ 119 µM)			
c1ccc(CSc2nc3ccc(-c4ccccc4)cc3cc2CNCc2ccc(CN3CCCC3)cc2)cc1 [WSA269, 1‐(2‐(benzylthio)‐6‐phenylquinolin‐3‐yl)‐N‐(4‐(pyrrolidin‐1‐ylmethyl)benzyl)methanamine]	> 128	> 128	> 128		Antibacterial activity against PA (in words) (PA 2108 (MDR)): inactive; Antibacterial activity against AB strains (in words) (AB (17978 and 1605)): inactive
CN1CCN(CCNCc2cc3cc(-c4ccccc4)ccc3nc2SCc2ccccc2)CC1 [WSA270, N‐((2‐(benzylthio)‐6‐phenylquinolin‐3‐yl)methyl)‐2‐(4‐methylpiperazin‐1‐yl)ethan‐1‐amine]	16 (≈ 33.1 µM)	32 (≈ 66.3 µM)		8 to 16 (≈ 16.6 to 33.1 µM)	
